Measurements: ChEMBL document CHEMBL4038305, “Benzoxaborole Antimalarial Agents. Part 5. Lead Optimization of Novel Amide Pyrazinyloxy Benzoxaboroles and Identification of a Preclinical Candidate” (J Med Chem, 2017)

Assays:
Plasmodium berghei [1] = experiment: Antimalarial activity against Plasmodium berghei infected in Swiss Webster mouse assessed as mouse survival rate at 11 mg/kg administered once daily via oral gavage for 4 consecutive days beginning 1 hr after infection measured on day 14 post infection relative to control; assay type: functional
Procedure, shortened: (§1)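 Mice given an intraperitoneal injection of P. berghei-infected erythrocytes taken from a previously infected animal. Oral dosing once daily for 4 consecutive days, starting 1 h after infection. Vehicle: polyethylene glycol 300/propylene glycol/water (weight ratio 55/25/20). Percent survival recorded daily from day 4 to day 20. Chloroquine 30 mg/kg and vehicle-only groups served as controls.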

[2] = AUC (0 to infinity) in Sprague-Dawley rat at 5 mg/kg, iv by HPLC/MS analysis; assay type: ADME, organism-based; design: dose 5 mg/kg, route intravenous, time infinity; details: in vivo
Plasmodium falciparum [3] = experiment: Antimalarial activity against Plasmodium falciparum Dd2 infected in human erythrocytes assessed as reduction in [3H]-hypoxanthine incorporation preincubated for 24 hrs followed by [3H]-hypoxanthine addition measured after 24 hrs by scintillation counting method; assay type: functional, cell-based
Plasmodium falciparum [4] = experiment: Antimalarial activity against intraerythrocytic stage of Plasmodium falciparum assessed as parasite reduction ratio at 100 times IC50 preincubated for 24 hrs followed by [3H]-hypoxanthine addition measured after 24 hrs by scintillation counting method; assay type: functional
Procedure, shortened: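 In vitro P. falciparum parasite reduction ratio assay run at 10×, 30× and 100× IC50. Derived parameters: lag phase (time to maximal killing), PRR (parasites killed per life cycle) and PCT99.9% (time to clear 99.9% of the initial parasite population).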

Salmonella typhimurium [5] = experiment: Genotoxicity in Salmonella typhimurium TA98 assessed as number of revertants per plate at 15 ug/plate in absence of rat liver S9 fraction by Ames test (reference value: 14 +/- 6); assay type: toxicity; details: salmonella enterica subsp. enterica serovar typhimurium
Salmonella typhimurium [6] = experiment: Genotoxicity in Salmonella typhimurium TA98 assessed as number of revertants per plate at 500 ug/plate in absence of rat liver S9 fraction by Ames test (reference value: 14 +/- 6); assay type: toxicity; details: salmonella enterica subsp. enterica serovar typhimurium
Salmonella typhimurium [7] = experiment: Genotoxicity in Salmonella typhimurium TA98 assessed as number of revertants per plate at 1.5 ug/plate in presence of rat liver S9 fraction by Ames test (reference value: 19 +/- 8); assay type: toxicity; details: salmonella enterica subsp. enterica serovar typhimurium
Salmonella typhimurium [8] = experiment: Genotoxicity in Salmonella typhimurium TA98 assessed as number of revertants per plate at 500 ug/plate in presence of rat liver S9 fraction by Ames test (reference value: 19 +/- 8); assay type: toxicity; details: salmonella enterica subsp. enterica serovar typhimurium
Salmonella typhimurium [9] = experiment: Genotoxicity in Salmonella typhimurium TA100 assessed as number of revertants per plate at 1.5 ug/plate in presence of rat liver S9 fraction by Ames test (reference value: 141 +/- 1); assay type: toxicity; details: salmonella enterica subsp. enterica serovar typhimurium
Salmonella typhimurium [10] = experiment: Genotoxicity in Salmonella typhimurium TA100 assessed as number of revertants per plate at 15 ug/plate in presence of rat liver S9 fraction by Ames test (reference value: 141 +/- 1); assay type: toxicity; details: salmonella enterica subsp. enterica serovar typhimurium
Salmonella typhimurium [11] = experiment: Genotoxicity in Salmonella typhimurium TA100 assessed as number of revertants per plate at 50 ug/plate in presence of rat liver S9 fraction by Ames test (reference value: 141 +/- 1); assay type: toxicity; details: salmonella enterica subsp. enterica serovar typhimurium
Salmonella typhimurium [12] = experiment: Genotoxicity in Salmonella typhimurium TA100 assessed as number of revertants per plate at 1500 ug/plate in presence of rat liver S9 fraction by Ames test (reference value: 141 +/- 1); assay type: toxicity; details: salmonella enterica subsp. enterica serovar typhimurium
Salmonella typhimurium [13] = experiment: Genotoxicity in Salmonella typhimurium TA1535 assessed as number of revertants per plate at 50 ug/plate in absence of rat liver S9 fraction by Ames test (reference value: 10 +/- 3); assay type: toxicity; details: salmonella enterica subsp. enterica serovar typhimurium
Salmonella typhimurium [14] = experiment: Genotoxicity in Salmonella typhimurium TA1535 assessed as number of revertants per plate at 150 ug/plate in absence of rat liver S9 fraction by Ames test (reference value: 10 +/- 3); assay type: toxicity; details: salmonella enterica subsp. enterica serovar typhimurium
Salmonella typhimurium [15] = experiment: Genotoxicity in Salmonella typhimurium TA1535 assessed as number of revertants per plate at 1.5 ug/plate in presence of rat liver S9 fraction by Ames test (reference value: 10); assay type: toxicity; details: salmonella enterica subsp. enterica serovar typhimurium
Salmonella typhimurium [16] = experiment: Genotoxicity in Salmonella typhimurium TA1537 assessed as number of revertants per plate at 5000 ug/plate in absence of rat liver S9 fraction by Ames test (reference value: 19 +/- 9); assay type: toxicity; details: salmonella enterica subsp. enterica serovar typhimurium
Salmonella typhimurium [17] = experiment: Genotoxicity in Salmonella typhimurium TA1537 assessed as number of revertants per plate at 5000 ug/plate in presence of rat liver S9 fraction by Ames test (reference value: 11 +/- 4); assay type: toxicity; details: salmonella enterica subsp. enterica serovar typhimurium
Escherichia coli [18] = experiment: Genotoxicity in Escherichia coli WP2uvrA assessed as number of revertants per plate at 5 ug/plate in absence of rat liver S9 fraction by Ames test (reference value: 45 +/- 9); assay type: toxicity
Escherichia coli [19] = experiment: Genotoxicity in Escherichia coli WP2uvrA assessed as number of revertants per plate at 1.5 ug/plate in presence of rat liver S9 fraction by Ames test (reference value: 42 +/- 6); assay type: toxicity
Escherichia coli [20] = experiment: Genotoxicity in Escherichia coli WP2uvrA assessed as number of revertants per plate at 150 ug/plate in presence of rat liver S9 fraction by Ames test (reference value: 42 +/- 6); assay type: toxicity
Lymphocyte [21] = experiment: Genotoxicity in human lymphocytes assessed as increase in frequency of micronucleated cells at 160 ug/mL after 3 hrs in presence of rat liver S9 fraction by micronucleus assay (reference value: 0.63%); assay type: toxicity, cell-based; details: s9, 3 h
Lymphocyte [22] = experiment: Genotoxicity in human lymphocytes assessed as increase in frequency of micronucleated cells at 80 ug/mL after 3 hrs in absence of rat liver S9 fraction by micronucleus assay (reference value: 0.99%); assay type: toxicity, cell-based
Lymphocyte [23] = experiment: Genotoxicity in human lymphocytes assessed as increase in frequency of micronucleated cells at 40 ug/mL after 28 hrs in absence of rat liver S9 fraction by micronucleus assay (reference value: 0.74%); assay type: toxicity, cell-based
Rattus norvegicus = experiment: Genotoxicity in rat assessed as micronucleated polychromatic erythrocytes in bone marrow at 500 mg/kg administered via oral gavage measured after 24 hrs post dose by micronucleus assay (reference value: 0.07 +/- 0.05%); assay type: toxicity, organism-based; details: in vivo
Plasmodium berghei [24] = experiment: Antimalarial activity against Plasmodium berghei infected in Swiss Webster mouse assessed as mouse survival rate at 1 mg/kg administered once daily via oral gavage for 4 consecutive days beginning 1 hr after infection measured on day 5 post infection relative to control; assay type: functional; procedure, shortened: as §1
Plasmodium berghei [25] = experiment: Antimalarial activity against Plasmodium berghei infected in Swiss Webster mouse assessed as mouse survival rate at 3 mg/kg administered once daily via oral gavage for 4 consecutive days beginning 1 hr after infection measured on day 7 post infection relative to control; assay type: functional
Procedure, shortened: (§2)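 P. berghei-infected erythrocytes taken from a previously infected mouse were injected intraperitoneally. Oral dosing, once daily for 4 consecutive days, began 1 h after infection, in polyethylene glycol 300/propylene glycol/water (55/25/20 by weight). Chloroquine at 30 mg/kg was the positive control, with a vehicle-only group. Percent survival was recorded daily from day 4 to day 20.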

Plasmodium berghei [26] = experiment: Antimalarial activity against Plasmodium berghei infected in Swiss Webster mouse assessed as mouse survival rate at 3 mg/kg administered once daily via oral gavage for 4 consecutive days beginning 1 hr after infection measured on day 8 post infection relative to control; assay type: functional; procedure, shortened: as §2

In the case of Cc1c(Oc2cnc(C(=O)N3CC(O)(C(C)C)C3)cn2)ccc2c1B(O)OC2, the survival at 11 mg/kg (Plasmodium berghei [1]) is reported as 0%.
With Cc1c(Oc2cnc(C(=O)N3CC(C)(O)C3)cn2)ccc2c1B(O)OC2 the AUC(0-inf) [2] was 21700 ng·h/mL, the IC50 (Plasmodium falciparum [3]) was 53 nM and the “log(ratio)” value (Plasmodium falciparum [4]) was 4.9. The Activity (Salmonella typhimurium [5]) was 15, the Activity (Salmonella typhimurium [6]) was 10 and the Activity (Salmonella typhimurium [7]) was 20. The Activity (Salmonella typhimurium [8]) was 18, the Activity (Salmonella typhimurium [9]) was 150 and the Activity (Salmonella typhimurium [10]) was 149. For the same compound, the Activity (Salmonella typhimurium [11]) was 136, the Activity (Salmonella typhimurium [12]) was 144 and the Activity (Salmonella typhimurium [13]) was 8. It also gave an Activity (Salmonella typhimurium [14]) of 8, an Activity (Salmonella typhimurium [15]) of 9 and an Activity (Salmonella typhimurium [16]) of 10. The Activity (Salmonella typhimurium [17]) was 9, the Activity (Escherichia coli [18]) was 35 and the Activity (Escherichia coli [19]) was 39. It also gave an Activity (Escherichia coli [20]) of 53, an Activity (Lymphocyte [21]) of 0.5% and an Activity (Lymphocyte [22]) of 0.81%. For the same compound, the Activity (Lymphocyte [23]) was 1.18% and the Activity (Rattus norvegicus) was 0.03%.
For Cc1c(Oc2cnc(C(=O)NC(C)CO)cn2)ccc2c1B(O)OC2 (configuration not stated), the survival at 1 mg/kg (Plasmodium berghei [24]) was 20%, the survival at 3 mg/kg (Plasmodium berghei [25]) was 60% and the survival at 3 mg/kg (Plasmodium berghei [26]) was 0%.
